# Rows were chosen to be rich in hits. Some 4.5% of all compounds tested hit in one or more screens of this group.
# OX1R antag-1: antagonists of human orexin 1 receptor | O43613 | CHO/OX1R cells, Fluo-8 calcium fluorescence, orexin A | inhibition, % at 5 µM | 330,000 compounds, 0.43% hits | AID 434989;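 active = inhibition above its plate's threshold, mean inhibition of all tested compounds on the plate plus 3 SD, cut at about 37% in these data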;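 note: 0% = orexin A challenge wells and 100% = SB-334867-A antagonist wells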
# GPR7 antagonist: blocks human GPR7 receptor signaling; GPR7-expressing cells, fluorescence antagonist assay; inhibition, % at 4.4 µM; 290,000 compounds, 1.1% hits; AID 1861; in the data active = inhibition above about 16%, passing the limit was not always enough;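 note: cells stimulated with the agonist NPW; 0% = agonist with vehicle and 100% = vehicle without agonist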
# CHO parental Ca: signal in parental CHO cells, OX1R antagonist counter-screen | parental CHO-K1, ATP-induced calcium, Fluo-8 fluorescence | inhibition, % at 5.6 µM | 330,000 compounds, 0.63% hits;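 active = inhibition above that plate's mean sample inhibition plus 3 SD, cut at about 26% in these data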;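 note: 0% = ATP-challenged DMSO wells and 100% = DMSO wells without ATP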
#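 material = parental CHO cells | also added = ATP as calcium-mobilizing challenge | dosing = single point at 5.6 µM | detection = intracellular calcium via Fluo-8 no-wash fluorescent dye | read-out = % inhibition | benchmarks = low control ATP plus DMSO, high control DMSO only | repeats = one well per compound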
# TAAR1 antagonist: antagonists of human TAAR1. Q96RJ0. CHO RD-HGA16 TAAR1, Fluo-8 calcium fluorescence, antagonist. inhibition, % at 3 µM. 360,000 compounds, 1.5% hits;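 active = inhibition above a per-plate cutoff, the mean inhibition of test compounds on that plate plus 3 SD, cut at about 49% in these data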;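 note: 0% = DMSO plus EC80 beta-PEA response and 100% = DMSO alone without agonist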
# Target sequence (Q96RJ0 whole entry, looked up): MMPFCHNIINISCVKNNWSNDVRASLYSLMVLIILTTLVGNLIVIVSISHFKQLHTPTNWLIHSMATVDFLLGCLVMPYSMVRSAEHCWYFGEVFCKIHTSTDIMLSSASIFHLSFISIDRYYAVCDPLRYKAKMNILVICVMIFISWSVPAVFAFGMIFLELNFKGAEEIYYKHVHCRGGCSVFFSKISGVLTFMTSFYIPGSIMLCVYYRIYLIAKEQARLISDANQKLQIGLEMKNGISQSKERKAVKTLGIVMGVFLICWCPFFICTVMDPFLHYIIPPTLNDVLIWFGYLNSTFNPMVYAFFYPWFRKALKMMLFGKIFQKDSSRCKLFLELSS
#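 Assay system: CHO-derived RD-HGA16 cells stably expressing human TAAR1 plus Gα16. Timing: 140 s kinetic read after compound, 140 s after agonist. Technique: kinetic Fluo-8 calcium fluorescence measurement. Measure: % inhibition of agonist calcium response.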
# OX1R antag-2: OX1R (human) antagonism | inhibition, % at 6.6 µM | O43613 | OX1R-expressing cells, FRET antagonist read-out | AID 485270 | 330,000 compounds, 1.8% hits; in the data active = inhibition mostly above about 38%, no sharp cut-off; inactive = mostly below about 40%;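 note: 0% = agonist challenge alone and 100% = reference antagonist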
# TAAR1 agonist: human TAAR1 agonism. Q96RJ0. CHO RD-HGA16 TAAR1, Fluo-8 calcium fluorescence; vehicle wells 0%, saturating PEA agonist 100%. activation, % at 3 µM. 360,000 compounds, 0.99% hits. AID 624467;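 active = activation above the mean activation of all test compounds in the run plus 3 SD, cut at about 38% in these data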
#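 System: CHO-derived RD-HGA16 cells with stable Gα16 and human TAAR1 / Times: 17-24 h plating, Fluo-8 75 min 37 °C, 30 min RT / Technique: calcium-sensitive Fluo-8 signal, excitation 470-495, emission 515-575 nm / Measure: % activation relative to PEA EC100 response / Benchmarks: DMSO and PEA EC100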
# OX1R Ca confirm: confirmation of human orexin 1 receptor antagonists; CHO/OX1R cells, orexin A calcium Fluo-8 fluorescence; 1,100 compounds, 38% hits; inhibition, % at 5 µM; shares compounds with OX1R antag-1; in the data active = inhibition above about 29%;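 note: 0% = agonist challenge alone and 100% = reference antagonist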
# CHO Ca counter: counter-screen for OX1R antagonists: effect in parental CHO cells. shares compounds with OX1R antag-1. parental CHO-K1, ATP-induced calcium, Fluo-8 fluorescence. inhibition, % at 5.6 µM. 1,100 compounds, 9.3% hits;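 active = inhibition above a per-plate limit, the mean inhibition of that plate's test compounds plus 3 SD, cut at about 25% in these data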;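 note: 0% = ATP challenge with DMSO and 100% = DMSO without ATP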
# * = called active by the depositor; nt = no result given.
SMILES,OX1R antag-1,GPR7 antagonist,CHO parental Ca,TAAR1 antagonist,OX1R antag-2,TAAR1 agonist,OX1R Ca confirm,CHO Ca counter
CS(=O)(=O)N(CC(=O)N1CCC(C(N)=O)CC1)Cc1ccc(Cl)c(Cl)c1,-4,-9,5,-5,3,4,nt,nt
COc1ccc(-c2csc(NC(C)c3nc4cc(C(F)(F)F)ccc4n3CCOCCO)n2)cc1 (stereo unspecified),-42,nt,-19,1,11,8,nt,nt
Cc1ccc(NC(=O)COC(=O)c2cccc(C)c2[N+](=O)[O-])cc1S(=O)(=O)N1CCCCC1,44*,nt,21,32,4,6,14,9
COc1ccccc1-c1csc(C(O)c2cccc(Cl)c2)n1 (stereo unspecified),nt,nt,nt,4,nt,1,nt,nt
CC1(C)CC(NC(=O)COc2ccc([N+](=O)[O-])cc2)CC(C)(C)N1,-22,-6,-11,-2,20,5,nt,nt
c1ccc(N2CCN(c3nc4ccccc4n4cnnc34)CC2)cc1,-34,-15,-15,7,17,-3,nt,nt
CCc1ccc(NC(=O)[C@@H](NC(=O)[C@@H]2Cc3ccccc3CN2)C(C)CC)cc1 (stereo partly specified),77*,-2,-9,13,0,-1,-12,-14
CNS(=O)(=O)c1ccc(NC(=O)C2c3ccccc3Oc3ccccc32)cc1,-3,0,7,0,16,12,nt,nt
O=C(CSc1ccc(S(=O)(=O)N2CCOCC2)cn1)Nc1ccc(F)c(F)c1,35,nt,-4,14,21,15,22,18
N#Cc1ccccc1NC(=O)C(=O)NCC1CCCN1S(=O)(=O)c1cccs1 (stereo unspecified),17,nt,-7,24,29,5,21,-9
N#Cc1ccccc1OCC(=O)Nc1cccc(S(=O)(=O)N2CCCCCC2)c1,36,nt,4,53*,4,11,-1,-2
COc1ccc(OC(=O)N2CCOCC2)cc1,26,-6,3,-1,-3,-1,-1,3
CN(c1ccccc1)S(=O)(=O)c1cccc(NC(=O)COc2ccccc2)c1,37,nt,-7,53*,14,7,19,-4
N#Cc1ccc(-c2cccnc2)nc1SCC(=O)c1ccccc1,53*,0,22,15,22,5,23,13
Cc1cc2nc(-c3cccnc3SCC(=O)NCc3ccco3)[nH]c2cc1C,26,7,-14,-1,14,3,-3,-3
CCCCCCCCN1C(=O)[C@@H](CC(=O)NCC2CCCCC2)C[C@@]2(C(=O)OC)C1=C[C@H](C(C)(C)C)O[C@@H]2C,nt,nt,nt,-28,nt,4,nt,nt
Cc1ccccc1S(=O)(=O)N(C)C[C@@H]1OCc2cnnn2CCCC(=O)N([C@@H](C)CO)C[C@H]1C,nt,nt,nt,0,nt,3,nt,nt
O=C1Nc2ccccc2N=C(c2ccc3c(c2)OCO3)C1N(C(=O)c1ccnc2ccccc12)c1ccccc1 (stereo unspecified),nt,nt,nt,13,nt,1,nt,nt
O=C(CCc1nc(-c2ccccc2)no1)NCCc1ccccc1,-13,-6,-14,nt,18,nt,nt,nt
COc1ccc(CCNC(=O)C/C(C)=N/NC(=O)c2cnccn2)cc1,-2,-9,4,-20,-1,4,nt,nt
CC(=O)N=c1cccc(NC(C)=O)n1O,86*,-6,-6,-5,15,17,0,3
Nc1nnc(SCc2nc3scc(-c4ccccc4)c3c(=O)[nH]2)s1,26,-11,8,-5,11,14,10,22
CCOC(=O)C1(C(=O)OCC)NC(=O)CC1CC(C)C (stereo unspecified),nt,nt,nt,-9,nt,1,nt,nt
Oc1ccc(C[C@H]2CNCCN2CCCCC2CCCCC2)cc1,5,nt,21,13,8,34,nt,nt
COc1cc2c(cc1OC)CN(c1ccc(-c3ccccc3OC)nn1)CC2,-19,-15,-5,nt,34,nt,nt,nt
Cc1cc(S(=O)(=O)NCC(c2ccc3c(c2)OCO3)N2CCOCC2)ccc1F (stereo unspecified),-27,nt,-11,-3,10,1,nt,nt

# Source: PubChem BioAssay
